# Screening results deposited in PubChem by Broad Institute.
# Vif imaging – blocks HIV Vif function; HEK293T cells, Vif self-association by quenched fluorescence, imaging, 24 h; inhibition, % at 7.49 µM; hit rate 0.35% among 340,000; in the data active means inhibition above about 50%, passing the limit was not always enough; inconclusive means no clear call, values can overlap the other calls; inactive means below about 31%
# Ecoli rRNA inh – selective bacterial rRNA inhibition in E. coli | hit rate 1.6% among 350,000 | E. coli WT GFP vs humanized-ribosome RFP mutants, fluorescence, 24 h; stronger effect = lower value; DMSO median 0, no signal -100 | GFP signal change (wild-type ribosome), % (test concentration not listed);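 active means significant combined selectivity score with lowered wild-type GFP, culture density cut under 30%, mutant RFP and density less affected; inactive means any of these conditions unmet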
# FN deposit inh – fibronectin deposition inhibition; hit rate 0.086% among 350,000; inhibition, % at 12.6 µM; AH1F fibroblasts, Alexa488-fibronectin deposition fluorescence, overnight;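 active means mean inhibition across replicates of 30% or more, regardless of how many single replicates reach that level; inconclusive means mean under 30% yet at least half of replicates reach 30%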
#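 Assay system: AH1F fibroblast monolayer, labelled fibronectin deposition. Amount: 10000 cells per well. Also added: labelled fibronectin 24 nM. Compound: single-point pinned compound. Incubation: cell attachment 1 h, compound and FN exposure overnight. Detection: fluorescence after three HBSS washes, excitation 485 nm, emission 525 nm. Read-out: inhibition of fibronectin deposition signal.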
# miR122 inh – miR-122 inhibition in Huh7 cells | activation (reporter increase), % at 12.5 µM | Huh7 miR-122 Renilla luciferase sensor, 48 h; neutral wells = 0, positive control = 100 | hit rate 0.3% among 340,000;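 active means mean replicate activation score at least 90 and every replicate individually at or above 90; inconclusive means only one of the two criteria met; inactive means neither criterion met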;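 further: higher luciferase means less miR-122 activity so hits act as miR-122 inhibitors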
# S100A4 MyoIIA – blocks human S100A4 binding to myosin IIA peptide | P26447 | S100A4/TAMRA-MyoIIA peptide fluorescence polarization | inhibition, % at 10.7 µM | hit rate 0.14% among 360,000;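 active means mean inhibition of at least 70% across replicates, with every replicate also reaching that level; inconclusive means mean inhibition reaches 70% but some replicates fall short; inactive means mean inhibition below 70%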
# Target sequence (P26447 whole entry, looked up): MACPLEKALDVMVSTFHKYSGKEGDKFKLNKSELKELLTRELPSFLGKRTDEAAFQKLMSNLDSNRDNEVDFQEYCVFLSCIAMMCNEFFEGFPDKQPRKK
#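 System – human S100A4 monomer protein, biochemical binding assay · Buffer or medium – Calcium-containing HEPES buffer, pH 7.2 · Timing – 5 min between mix addition and reading · Also added – TAMRA-labelled myosin IIA heavy-chain peptide probe, 5 nM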
# Env fusion inh – inhibitors of HIV Env-mediated cell fusion | HeLa-JRFL Env/CEM21 cell fusion, luciferase | inhibition, % at 12.3 µM | hit rate 1.1% among 360,000;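 active means mean replicate inhibition score of at least 50 and every replicate individually at or above 50; inconclusive means only one of the two criteria met; inactive means mean below 50 and not all replicates reaching 50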
# AID977621 – wild-type E. coli growth inhibition versus H69 humanized strain – H69 mutant RFP, wild-type GFP, cherry-pick, dose response | activity change, negative = inhibition at 50 µM | fluorescence, 24 h | shares compounds with Ecoli rRNA inh | 1,900 tested, under 10 active;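 active means Wild-type ribosome reporter drop at least double the humanized mutant ribosome reporter drop, growth loss under a set limit; inconclusive means no clear call, values can overlap the other calls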;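 further: wild-type GFP and H69 mutant RFP strains grown together 50/50 in each well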
# AID977628 – growth of wild-type and h24-humanized E. coli strains – h24 mutant RFP vs wild-type GFP, cherry-pick, dose response | activity change, negative = inhibition at 50 µM | E. coli WT GFP strain growth, fluorescence, 24 h | AID 977628 | 1,900 tested, under 10 active | shares compounds with Ecoli rRNA inh;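 active means compound lowering the normal-ribosome reporter at least twice as much as the humanized-ribosome reporter, growth loss under a set limit; inconclusive means no clear call, values can overlap the other calls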;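 further: wild-type GFP and h24 humanized RFP strains co-cultured 1 to 1 per well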
# A number is an active result; . = inactive; ? = inconclusive; / = no result given. Shown are actives, neighbours in structure and some others; about 2.6% of the full set was active somewhere.
SMILES,Vif imaging,Ecoli rRNA inh,FN deposit inh,miR122 inh,S100A4 MyoIIA,Env fusion inh,AID977621,AID977628
Cc1ccc(-n2nnnc2SCC(=O)NC2CCCc3ccccc32)cc1 (stereo not given),.,-30.0,.,.,.,.,.,/
O=C(COc1cccc2c1CCN(Cc1ccc(Br)cc1)C2=O)N1CCOCC1,.,-27.8,.,/,.,.,.,.
COc1ccc(C)c2sc(N(CCN(C)C)C(=O)c3ccc(S(=O)(=O)N(C)c4ccccc4)cc3)nc12,.,-11.7,.,.,.,.,/,.
CC(C)CNS(=O)(=O)c1ccc(CCC(=O)N2CCN(Cc3ccccc3)CC2)cc1,/,/,.,.,/,.,/,/
COc1cccc(C(=O)Nc2nnc(S(=O)(=O)N(C)Cc3ccccc3)s2)c1,.,-23,.,.,.,.,.,.
